HUVEC prolif 384: inhibitors of HUVEC proliferation, primary screen, cell-based, 384-well | CellTiter-Glo luminescence, 72 h; active compounds read low | viability, % at 10 µM (by protocol) | 1.1% of 86,000 active;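 active = viability at or below 30%; inactive = viability above 30%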
Fibroblast inh: antiproliferative effect on LL 47 fibroblasts – human, LL 47 cells, CellTiter-Glo luminescence, primary screen; LL 47 human lung fibroblast viability, ATP luminescence; active compounds read low; 1.1% of 85,000 active; viability, % at 10 µM;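 active = viability at or below 50% in the single dose screen; inactive = viability above 50%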;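 note: compound exposure lasted 72 h before the ATP readout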
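test system = LL 47 human lung fibroblasts | amount = 1,150 fibroblasts seeded per well | medium = 15% FBS in IMEM | times = overnight cell rest, 72 h compound treatment at 37 °C | measured by = CellTiter-Glo luminescence measuring cellular ATP | read-out = viability percentage against median untreated-cell control | benchmarks = cell-only wells, no compound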
H69AR inhibit: proliferation blockers of H69AR lung cancer cells, primary screen, cell-based, human, 86K library; H69AR lung tumor viability, ATP luminescence, 72 h; active compounds read low; viability, % at 10 µM; 6% of 85,000 active; AID 598, 2007;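 active = viability at or below 40%; inactive = viability above 40%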;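 note: multidrug resistant small cell line overexpressing MRP-1 efflux transporter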
Jurkat tox 60K: cytotoxicity toward Jurkat T cells, primary screen, cytotoxicity control, cell-based, Jurkat E6.1, 60K MLSMR library; AID 463, 2006; inhibition, % at 4 µM; 1.2% of 56,000 active; Jurkat E6.1 viability, ATP luminescence, 48 h;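 active = inhibition above the mean inhibition of all tested compounds plus 3 SD, cut at about 28% in these data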
Numbers stand for hits. This is a sample that favours compounds with a hit; in the whole collection about 6.4% have one here.

CC(=O)N=c1cccc(NC(C)=O)n1O was read as HUVEC prolif 384 inactive, Fibroblast inh inactive, H69AR inhibit inactive and Jurkat tox 60K inactive.
`COc1ccc(CC(=O)Nc2cc(C)ccn2)cc1` gave HUVEC prolif 384 inactive, Fibroblast inh inactive, H69AR inhibit inactive and Jurkat tox 60K inactive.
`CCc1nnc(NC(=O)CSc2nc3cccnc3n2C2CCCCC2)s1` gave HUVEC prolif 384 inactive, Fibroblast inh inactive, H69AR inhibit inactive and Jurkat tox 60K 29.4.
Screening CCOc1ccc(Br)cc1/C(C)=N\NC1=NCCN1 returned HUVEC prolif 384 inactive, Fibroblast inh inactive and H69AR inhibit 18.
`CN(C)CCCNS(=O)(=O)c1ccc(N2CCC(c3ccc(Cl)cc3)=N2)cc1` gave HUVEC prolif 384 3.2, Fibroblast inh 1.6 and H69AR inhibit 0.5.
Screening c1ccc2c(c1)oc1c(Nc3ccc(CN4CCOCC4)cc3)ncnc12 returned HUVEC prolif 384 5.4, Fibroblast inh inactive, H69AR inhibit 3.5 and Jurkat tox 60K inactive.
CS(=O)(=O)N(Cc1ccccc1)c1ccc(C(=O)NC2CCCCC2O)cc1 (configuration not stated) was read as HUVEC prolif 384 inactive, Fibroblast inh inactive, H69AR inhibit inactive and Jurkat tox 60K inactive.
C=CCOc1ccc2nc(NC(=O)OC)[nH]c2c1 was read as HUVEC prolif 384 inactive, Fibroblast inh 48.5 and H69AR inhibit 32.9.
C=CCc1ccc(OCC(O)CN2CCCCC2C)c(OC)c1 (configuration not stated) was read as HUVEC prolif 384 inactive, Fibroblast inh inactive, H69AR inhibit inactive and Jurkat tox 60K inactive.
Screening CC1CCN(C(=S)c2ccc3c(c2)OCO3)CC1 returned HUVEC prolif 384 inactive, Fibroblast inh inactive and H69AR inhibit inactive.
O=C1C=C(c2ccccc2)C(=O)N1Nc1ccccc1 was read as HUVEC prolif 384 inactive, Fibroblast inh inactive and H69AR inhibit 1.3.
`COc1ccc(-c2[nH]ncc2Oc2ccccc2OC)c(O)c1` gave HUVEC prolif 384 inactive, Fibroblast inh inactive, H69AR inhibit 39 and Jurkat tox 60K inactive.
For CCC(=O)Nc1cccc(NC(=O)CSc2nnc(-c3ccc(NS(C)(=O)=O)cc3)n2CC)c1 the results were HUVEC prolif 384 inactive, Fibroblast inh inactive and H69AR inhibit inactive.
Screening N#Cc1nc(-c2ccc(OCc3ccccc3)cc2)oc1NCCCn1ccnc1 returned HUVEC prolif 384 5.8, Fibroblast inh inactive, H69AR inhibit 6.5 and Jurkat tox 60K inactive.
Screening CCc1cccc(NC(=O)c2ccc(Br)o2)c1 returned HUVEC prolif 384 inactive, Fibroblast inh inactive, H69AR inhibit inactive and Jurkat tox 60K inactive.
COc1ccc(NC(=O)CCC(=O)Nc2nnc(C(F)(F)F)s2)c(OC)c1 was read as HUVEC prolif 384 inactive, Fibroblast inh inactive and H69AR inhibit inactive.
CCc1ccc(CCC(=O)Nc2ccc(C)c(C)c2)o1 was read as Jurkat tox 60K inactive.
Screening Cn1nc(-c2ccc(Cl)cc2)c2cc(C(=O)N3CCOCC3)sc21 returned HUVEC prolif 384 inactive, Fibroblast inh inactive, H69AR inhibit inactive and Jurkat tox 60K inactive.
`CC(C)C(=O)N1CCN(c2ccc(NC(=O)c3ccc4c(c3)OCCO4)cc2Cl)CC1` gave HUVEC prolif 384 3.2, Fibroblast inh 19.4 and H69AR inhibit 6.2.
`Cc1c(CN(C)C)c2c(n1Cc1ccccc1)C(=O)c1ccc(Br)cc1-2` gave HUVEC prolif 384 22, Fibroblast inh 46 and H69AR inhibit 5.5.
Screening O=C(CSc1ncnc2sc3c(c12)CCCC3)c1ccco1 returned HUVEC prolif 384 inactive, Fibroblast inh inactive, H69AR inhibit inactive and Jurkat tox 60K inactive.
Screening O=C(NCCCn1ccnc1)c1ccc(S(=O)(=O)N2CCCCCC2)cc1 returned HUVEC prolif 384 inactive, Fibroblast inh inactive and H69AR inhibit inactive.
COc1cc(C(=O)N[C@H](C(=O)NC(C)C23CC4CC(CC(C4)C2)C3)C(C)C)cc(OC)c1OC (some centres not stated) was read as HUVEC prolif 384 inactive, Fibroblast inh 48 and H69AR inhibit inactive.
`OC1(c2cccc(C(F)(F)F)c2)CCN(c2ncnc3c2[nH]c2ccccc23)CC1` gave HUVEC prolif 384 inactive, Fibroblast inh inactive and H69AR inhibit 19.5.
`COc1ccc(C(O)C(CN2CCOCC2)c2ccccc2)cc1F` (configuration not stated) gave HUVEC prolif 384 inactive, Fibroblast inh inactive, H69AR inhibit inactive and Jurkat tox 60K inactive.
Screening Cc1cc(NC(=O)c2cc(-c3ccccn3)nc3ccccc23)no1 returned HUVEC prolif 384 inactive, Fibroblast inh inactive, H69AR inhibit inactive and Jurkat tox 60K inactive.
For COc1cccc(C2=CC(c3ccc(OC)c(OC)c3OC)n3nnnc3N2)c1 (configuration not stated) the results were HUVEC prolif 384 inactive, Fibroblast inh inactive, H69AR inhibit 7.6 and Jurkat tox 60K inactive.
CCc1ccccc1NC(=O)CSc1nnc([C@@H]2CCCN2C(=O)OC(C)(C)C)o1 was read as HUVEC prolif 384 inactive, Fibroblast inh inactive, H69AR inhibit 2.1 and Jurkat tox 60K inactive.
For COc1ccc(CC(=O)Nc2ccc(-c3nc4cc(C)ccc4o3)c(O)c2)cc1OC the results were HUVEC prolif 384 inactive, Fibroblast inh 40, H69AR inhibit inactive and Jurkat tox 60K inactive.
Screening O=C(Nc1ccc(-c2noc(COc3ccccc3Cl)n2)cc1)c1ccco1 returned HUVEC prolif 384 inactive, Fibroblast inh inactive and H69AR inhibit 29.
For O=C(CSc1nnc(-c2cccs2)n1Cc1ccccc1)NCc1ccc2c(c1)OCO2 the results were HUVEC prolif 384 inactive, Fibroblast inh inactive and H69AR inhibit inactive.
For COc1ccccc1NC(=O)C1=C(C)Nc2nnnn2C1c1cccc(C)c1 (configuration not stated) the results were HUVEC prolif 384 inactive, Fibroblast inh inactive, H69AR inhibit 30.4 and Jurkat tox 60K inactive.
`Cc1cc(=O)oc2cc(NC(=O)CCCC(=O)O)ccc12` gave HUVEC prolif 384 inactive, Fibroblast inh inactive, H69AR inhibit inactive and Jurkat tox 60K inactive.
Screening O=C(NCc1ccc2c(c1)OCO2)c1cccc(C(=O)NCc2ccc3c(c2)OCO3)c1 returned HUVEC prolif 384 inactive, Fibroblast inh inactive, H69AR inhibit inactive and Jurkat tox 60K inactive.
O=C(NCc1cccs1)C1CC(c2ccccc2O)=NO1 (configuration not stated) was read as HUVEC prolif 384 inactive, Fibroblast inh inactive, H69AR inhibit inactive and Jurkat tox 60K inactive.
Nc1nc(SCc2c(F)cccc2Cl)[nH]c(=O)c1-c1ccccc1 was read as HUVEC prolif 384 inactive, Fibroblast inh inactive and H69AR inhibit inactive.
`COc1ccc(-c2nn(-c3ccccc3)cc2C(=O)n2nnc3ccccc32)cc1` gave HUVEC prolif 384 inactive, Fibroblast inh inactive and H69AR inhibit 22.6.
COc1ccc(-c2noc(CSc3nc4ccccc4c(=O)n3-c3ccccc3)n2)cc1 was read as HUVEC prolif 384 inactive, Fibroblast inh inactive, H69AR inhibit 29 and Jurkat tox 60K inactive.
